Measurements reported in ChEMBL document CHEMBL3232903, “New pyrazolobenzothiazine derivatives as hepatitis C virus NS5B polymerase palm site I inhibitors” (J Med Chem, 2014).

Columns and labels:
[1] = system: Hepatitis C virus isolate HC-J4; experiment: Inhibition of RNA-dependent RNA polymerase activity of HCV genotype 1b HC-J4 recombinant N-terminal histidine tagged C-terminal 21 aminoacids truncated NS5B polymerase at 50 uM after 1 hr by standard primer dependent elongation assay
How it was run: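 Recombinant NS5BCΔ21 genotype 1b in a primer-dependent elongation assay. […] IC50 is the concentration halving enzyme activity in vitro; mean ± SD of two independent experiments in duplicate.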

[2] = Inhibition of RNA-dependent RNA polymerase activity of HCV genotype 1b HC-J4 recombinant N-terminal histidine tagged C-terminal 21 aminoacids truncated NS5B polymerase after 1 hr by standard primer dependent elongation assay; design: species or system Hepatitis C virus isolate HC-J4
How it was run: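 Recombinant NS5BCΔ21 genotype 1b in a primer-dependent elongation assay. IC50 is the concentration halving enzyme activity in vitro; mean ± SD of two independent experiments in duplicate.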

[3] = system: Hepatitis C virus; experiment: Antiviral activity against HCV genotype 1b I389luc-ubi-neo/NS3-3'/5.1 replicon infected in human Huh5-2 cells assessed as inhibition of virus replication by luciferase assay; type: functional, cell-based, Hepacivirus hominis; settings: Huh-5-2
[4] = Cytostatic activity against human Huh5-2 cells carrying HCV genotype 1b I389luc-ubi-neo/NS3-3'/5.1 replicon assessed as reduction in metabolic activity after 72 hrs by MTS assay; type: ADME, cell-based, Huh-5-2; settings: for CC50: huh-5-2, 72 h
How it was run: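 Replicon-bearing Huh-5-2 cells run in parallel with the antiviral read-out; CC50 is the concentration halving MTS bioreduction to formazan, taken as the antimetabolic effect on host cells; mean ± SD from at least three dose–response curves.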

[5] = Cytotoxicity against human Huh5-2 cells carrying HCV genotype 1b I389luc-ubi-neo/NS3-3'/5.1 replicon assessed as cell morphological changes after 72 hrs by microscopic analysis; type: cell-based; settings: huh-5-2, 72 h
How it was run: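 Huh-5-2 replicon cells examined by microscopy for changes in cell morphology after 72 h of compound treatment.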

[6] = Selectivity index, ratio of CC50 for human Huh5-2 cells to EC50 for HCV genotype 1b I389luc-ubi-neo/NS3-3'/5.1 replicon infected in human Huh5-2 cells; design: species or system Huh-5-2
[7] = Induction of steatosis in human Huh-9-13 cells assessed as intracellular accumulation of […] lipids at 100 uM by Nile Red staining; type: cell-based

`Cc1ccc(-n2nc(C(=O)Nc3ccc(NS(C)(=O)=O)cc3)c3c2-c2ccccc2S(=O)(=O)N3C)cc1` gave an inhibition [1] greater than 50%, an IC50 [2] of 14.7 µM and an EC50 [3] of 4.8 µM. For the same compound, the EC90 [3] was 19.6 µM, the CC50 [4] was greater than 186 µM and the Activity [5] was “Non-toxic”. The “Ratio CC50/EC50” value [6] was 39.

Work on `COc1ccc(-n2nc(C(=O)Nc3ccc(NS(C)(=O)=O)cc3)c3c2-c2ccccc2S(=O)(=O)N3C)cc1` yielded an inhibition [1] of less than 50%, an IC50 [2] greater than 50 µM and an EC50 [3] of 8.1 µM. The EC90 [3] was 25 µM, the CC50 [4] was greater than 226 µM and the Activity [5] was “Non-toxic”. For the same compound, the “Ratio CC50/EC50” value [6] was greater than 28.

Work on `CN1c2c(NC(=O)c3ccc(NS(C)(=O)=O)cc3)nn(-c3cccc(F)c3)c2-c2ccccc2S1(=O)=O` yielded an inhibition [1] of less than 50%, an IC50 [2] greater than 50 µM and an EC50 [3] of 80.8 µM. For the same compound, the CC50 [4] was 160 µM, the Activity [5] was “Toxic” and the “Ratio CC50/EC50” value [6] was 2.3.

`Cc1cccc(-n2nc(C(=O)Nc3ccc(NS(C)(=O)=O)cc3)c3c2-c2ccccc2S(=O)(=O)N3C)c1` showed an inhibition [1] greater than 50%, an IC50 [2] of 21.2 µM and an EC50 [3] of 5.1 µM. For the same compound, the EC90 [3] was 11.8 µM, the CC50 [4] was greater than 233 µM and the Activity [5] was “Toxic”. The “Ratio CC50/EC50” value [6] was greater than 46.

For `CN1c2c(C(=O)Nc3ccccc3)nn(-c3cccc(F)c3)c2-c2ccccc2S1(=O)=O`, the inhibition [1] was less than 50%, the IC50 [2] was greater than 50 µM and the EC50 [3] was 4.5 µM. For the same compound, the CC50 [4] was 56 µM, the Activity [5] was “Toxic” and the “Ratio CC50/EC50” value [6] was 12.

Compound `CN1c2c(C(=O)Nc3ccc(NS(C)(=O)=O)cc3)nn(-c3cccc(C(F)(F)F)c3)c2-c2ccccc2S1(=O)=O` has an inhibition [1] greater than 50%, an IC50 [2] of 23.7 µM and an EC50 [3] of 7.7 µM. The EC90 [3] was 33.2 µM, the CC50 [4] was greater than 211 µM and the Activity [5] was “Toxic”. The “Ratio CC50/EC50” value [6] was greater than 28.

`CN1c2c(C(=O)Nc3ccc(NS(C)(=O)=O)cc3)nn(-c3ccccc3C(F)(F)F)c2-c2ccccc2S1(=O)=O` gave an inhibition [1] of less than 50%, an IC50 [2] greater than 50 µM and an EC50 [3] of 25 µM. For the same compound, the CC50 [4] was greater than 169 µM, the Activity [5] was “Toxic” and the “Ratio CC50/EC50” value [6] was greater than 7.

With `Cc1ccc(-n2nc(C(=O)Nc3ccc(NS(C)(=O)=O)cc3)c3c2-c2ccccc2S(=O)(=O)N3C)cc1Cl` the inhibition [1] was greater than 50%, the IC50 [2] was 8 µM and the EC50 [3] was 7 µM. The EC90 [3] was 37 µM, the CC50 [4] was greater than 175 µM and the Activity [5] was “Toxic”. For the same compound, the “Ratio CC50/EC50” value [6] was greater than 25.

With `CN1c2c(C(=O)Nc3ccc(NS(C)(=O)=O)cc3)nn(C3CCCCC3)c2-c2ccccc2S1(=O)=O` the inhibition [1] was greater than 50%, the IC50 [2] was 43 µM and the EC50 [3] was 4.5 µM. For the same compound, the EC90 [3] was 11 µM, the CC50 [4] was 44 µM and the Activity [5] was “Toxic”. The “Ratio CC50/EC50” value [6] was 9.7.

Compound `CN1c2c(C(=O)Nc3ccc(NS(C)(=O)=O)cc3)nn(-c3ccc(F)c(F)c3)c2-c2ccccc2S1(=O)=O` has an inhibition [1] greater than 50%, an IC50 [2] of 25.4 µM and an EC50 [3] of 13.9 µM. For the same compound, the CC50 [4] was 138 µM, the Activity [5] was “Toxic” and the “Ratio CC50/EC50” value [6] was 9.9.

`CN1c2c(C(=O)Nc3ccc(NS(C)(=O)=O)cc3)nn(-c3ccccc3Cl)c2-c2ccccc2S1(=O)=O` showed an inhibition [1] greater than 50%, an IC50 [2] of 17.8 µM and an EC50 [3] of 7.4 µM. For the same compound, the EC90 [3] was 20.8 µM, the CC50 [4] was greater than 224 µM and the Activity [5] was “Toxic”. The “Ratio CC50/EC50” value [6] was greater than 30.

`CN1c2c(C(=O)Nc3ccc(NS(C)(=O)=O)cc3)nn(-c3ccc(Br)cc3)c2-c2ccccc2S1(=O)=O` gave an inhibition [1] greater than 50%, an IC50 [2] of 12.1 µM and an EC50 [3] of 7.4 µM. For the same compound, the EC90 [3] was 21 µM, the CC50 [4] was greater than 166 µM and the Activity [5] was “Toxic”. For the same compound, the “Ratio CC50/EC50” value [6] was greater than 22.

Work on `CN1c2c(C(=O)Nc3ccc(NS(C)(=O)=O)cc3)nn(-c3ccc(Cl)c(Cl)c3)c2-c2ccccc2S1(=O)=O` yielded an inhibition [1] greater than 50%, an IC50 [2] of 2.7 µM and an EC50 [3] of 9.7 µM. For the same compound, the CC50 [4] was greater than 168 µM, the Activity [5] was “Toxic” and the “Ratio CC50/EC50” value [6] was greater than 17.

`CN1c2c(C(=O)Nc3ccc(NS(C)(=O)=O)cc3)nn(-c3cccc(Br)c3)c2-c2ccccc2S1(=O)=O` gave an inhibition [1] greater than 50%, an IC50 [2] of 7.7 µM and an EC50 [3] of 8.3 µM. For the same compound, the EC90 [3] was 26 µM, the CC50 [4] was greater than 166 µM and the Activity [5] was “Toxic”. For the same compound, the “Ratio CC50/EC50” value [6] was greater than 20.

For `CN1c2c(C(=O)Nc3ccc(OCC(N)=O)cc3)nn(-c3cccc(F)c3)c2-c2ccccc2S1(=O)=O`, the inhibition [1] was less than 50%, the IC50 [2] was greater than 50 µM and the EC50 [3] was 15 µM. For the same compound, the EC90 [3] was 34 µM, the CC50 [4] was greater than 192 µM and the Activity [5] was “Toxic”. For the same compound, the “Ratio CC50/EC50” value [6] was greater than 13.

Work on `CN1c2c(C(=O)Nc3ccc(NS(C)(=O)=O)cc3)nn(-c3cccc(F)c3)c2-c2ccccc2S1(=O)=O` yielded a CC50 at 72 h [4] greater than 370 µM.

With `CN1c2c(C(=O)Nc3ccc(NS(C)(=O)=O)cc3)nn(-c3ccccc3Br)c2-c2ccccc2S1(=O)=O` the inhibition [1] was greater than 50%, the IC50 [2] was 26.5 µM and the EC50 [3] was 12 µM. For the same compound, the CC50 [4] was 107 µM, the Activity [5] was “Toxic” and the “Ratio CC50/EC50” value [6] was 8.9.

With `Cc1ccccc1-n1nc(C(=O)Nc2ccc(NS(C)(=O)=O)cc2)c2c1-c1ccccc1S(=O)(=O)N2C` the inhibition [1] was greater than 50%, the IC50 [2] was 30.8 µM and the EC50 [3] was 14.3 µM. The CC50 [4] was greater than 233 µM, the Activity [5] was “Toxic” and the “Ratio CC50/EC50” value [6] was greater than 16.

In the case of `Cc1ccc(-n2nc(C(=O)Nc3ccc(NS(C)(=O)=O)cc3)c3c2-c2ccccc2S(=O)(=O)N3C)cc1C`, the inhibition [1] is reported as less than 50%, the IC50 [2] is reported as greater than 50 µM and the EC50 [3] is reported as 6.2 µM. The EC90 [3] was 20 µM, the CC50 [4] was greater than 181 µM and the Activity [5] was “Toxic”. For the same compound, the “Ratio CC50/EC50” value [6] was greater than 29.

For `CN1c2c(C(=O)Nc3ccc(NS(C)(=O)=O)cc3)nn(-c3ccc(C(F)(F)F)cc3)c2-c2ccccc2S1(=O)=O`, the inhibition [1] was greater than 50%, the IC50 [2] was 36.3 µM and the EC50 [3] was 7.3 µM. For the same compound, the EC90 [3] was 31.2 µM, the CC50 [4] was greater than 169 µM and the Activity [5] was “Toxic”. The “Ratio CC50/EC50” value [6] was greater than 23.

`COc1cccc(-n2nc(C(=O)Nc3ccc(NS(C)(=O)=O)cc3)c3c2-c2ccccc2S(=O)(=O)N3C)c1` showed an inhibition [1] of less than 50%, an IC50 [2] greater than 50 µM and an EC50 [3] of 11 µM. For the same compound, the CC50 [4] was greater than 181 µM, the Activity [5] was “Toxic” and the “Ratio CC50/EC50” value [6] was greater than 16.

With `CN1c2c(C(=O)Nc3ccc(NS(C)(=O)=O)cc3)n[nH]c2-c2ccccc2S1(=O)=O` the inhibition [1] was less than 50%, the IC50 [2] was greater than 50 µM and the EC50 [3] was 88.2 µM. For the same compound, the EC90 [3] was 65.2 µM, the CC50 [4] was 155 µM and the Activity [5] was “Toxic”. The “Ratio CC50/EC50” value [6] was 2.5.

In the case of `CN1c2c(C(=O)Nc3ccc(NS(C)(=O)=O)cc3)nn(-c3ccc(Cl)c(C(F)(F)F)c3)c2-c2ccccc2S1(=O)=O`, the inhibition [1] is reported as less than 50%, the IC50 [2] is reported as greater than 50 µM and the EC50 [3] is reported as 6.4 µM. The CC50 [4] was greater than 160 µM, the Activity [5] was “Toxic” and the “Ratio CC50/EC50” value [6] was greater than 25.

For `CN1c2c(C(=O)Nc3ccc(NS(C)(=O)=O)cc3)nn(-c3ccc(Cl)cc3)c2-c2ccccc2S1(=O)=O`, the Activity [7] was “Toxic”, the inhibition [1] was greater than 50% and the IC50 [2] was 7.9 µM. The EC50 [3] was 8.1 µM, the EC90 [3] was 23.3 µM and the CC50 [4] was greater than 224 µM. The Activity [5] was “Non-toxic” and the “Ratio CC50/EC50” value [6] was greater than 28.
